The record followed here is ChEMBL document CHEMBL5370673 (ACS Med Chem Lett, 2023).

Assay [1] can be described thus: Activation of Echinococcus granulosus in TRPM binding site of PZQ expressed in HEK293 cells assessed as effect in cytosolic Ca2+ level measured for 250 sec by […] NW staining based FLIPR assay. The following applies: for pEC50: Echinococcus granulosus, HEK293, read-out: EC50; for EC50: hek293. The class given is cell-based.
For assay [2], the system named is Schistosoma mansoni. Put plainly: Antischistosomal activity against Schistosoma mansoni assessed as maximal effect at <= 320 uM. The class given is functional, organism-based.
For assay [3], the system named is Rodentolepis nana. In words: Anti-cestodal activity against Hymenolepis nana infected in CF1/W74 mouse assessed as reduction in parasitic flatworms at 25 mg/kg relative to control. The class given is functional. The arrangement: scale not given: the % may be the effect or the level left.
Assay [4] is described as follows: Activation of Mesocestoides corti in TRPM binding site of PZQ expressed in HEK293 cells assessed as effect in cytosolic Ca2+ level measured for 250 sec by […] NW staining based FLIPR assay. The class given is cell-based. The following applies: for pEC50: Mesocestoides corti, HEK293, read-out: EC50; for EC50: hek293. The method, boiled down: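 HEK293 cells transiently transfected with the individual TRPMPZQ ortholog (S. mansoni, E. granulosus or M. corti). Cytosolic Ca2+ change read by fluorescence reporter (FLIPR) across increasing analog concentrations. Untransfected HEK293 cells serve as control.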

Assay [5] is described as follows: Activation of Schistosoma mansoni in TRPM binding site of PZQ expressed in HEK293 cells assessed as effect in cytosolic Ca2+ level measured for 250 sec by […] NW staining based FLIPR assay. The class given is cell-based. The following applies: for EC50: hek293.
The test system of assay [6] is Schistosoma mansoni. In words: Antischistosomal activity against Schistosoma mansoni infected in CF1/W74 mouse assessed as reduction in parasitic flatworms viability at 500 mg/kg administered for 5 days relative to control. The class given is functional.
For assay [7], the system named is Schistosoma mansoni. In words: Antischistosomal activity against Schistosoma mansoni assessed as maximal effect at <= 3.2 uM. The class given is functional, organism-based.
Assay [8] has as its system Schistosoma mansoni. Put plainly: Antischistosomal activity against Schistosoma mansoni infected in CF1/W74 mouse assessed as reduction in parasitic flatworms viability at 50 mg/kg administered for 5 days relative to control. The following applies: time 5 day. The class given is functional.
Assay [9] in a line: Selectivity ratio of EC50 for activation of Schistosoma mansoni in TRPM binding site of PZQ expressed in HEK293 cells to EC50 for activation of Mesocestoides corti in TRPM binding site of PZQ expressed in HEK293 cells. The class given is cell-based.
Assay [10] is described as follows: Selectivity ratio of EC50 for activation of Schistosoma mansoni in TRPM binding site of PZQ expressed in HEK293 cells to EC50 for activation of Echinococcus granulosus in TRPM binding site of PZQ expressed in HEK293 cells. The class given is cell-based.
Assay [11] relates to Rodentolepis nana. In words: Anti-cestodal activity against Hymenolepis nana infected in CF1/W74 mouse assessed as reduction in parasitic flatworms at 500 mg/kg relative to control. The class given is functional. The arrangement: scale not given: the % may be the effect or the level left.
Assay [12] deals with Echinococcus multilocularis. Put plainly: Anthelmintic activity against Echinococcus multilocularis MB17 protoscoleces assessed as reduction in motility at 0.001 to 100 uM measured after 0.5 hrs by live cell imaging analysis. The class given is functional, organism-based. The following applies: dose 0.001-100 µM. The method, boiled down:
(§1)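 E. multilocularis protoscoleces incubated ex vivo across a concentration range. Motility scored at 0.5, 12 and 24 h and expressed as % of DMSO vehicle control (mean ± SEM). IC50 taken from concentration–response curves at each time point.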

Assay [13] has as its system Echinococcus multilocularis. Put plainly: Anthelmintic activity against Echinococcus multilocularis MB17 protoscoleces assessed as increase in contraction at 30 uM by live cell imaging analysis. The class given is functional, organism-based.
For assay [14], the system named is Echinococcus multilocularis. In words: Anthelmintic activity against Echinococcus multilocularis MB17 protoscoleces assessed as increase in contraction at 1 uM by live cell imaging analysis. The class given is functional, organism-based.
The test system of assay [15] is Echinococcus multilocularis. Put plainly: Anthelmintic activity against Echinococcus multilocularis MB17 protoscoleces assessed as reduction in motility measured after 24 hrs by live cell imaging analysis. The class given is functional, organism-based. In short, it runs like this: as §1
Assay [16] relates to Echinococcus multilocularis. Put plainly: Induction of morphological changes in Echinococcus multilocularis MB17 protoscoleces assessed as increase in contraction at 100 uM by cestode motility assay. The class given is functional, organism-based.

pEC50: −log10 of the molar value. Activity calls are given as the source filed them. No cut-off for these calls is given here.

`O=C(c1cccnc1)N1CC(=O)N2CCc3ccccc3C2C1` (racemic): the negative logarithm of the EC50 (pEC50) is 5.64 in assay [1] and 5.28 in assay [4]. Further, the outcome in the assay on Schistosoma mansoni [2] was Active. Moreover, the values for the Activity with Rodentolepis nana [3] and in the assay with Schistosoma mansoni [6] (time 5 day) were 100% and less than 90%, respectively. Further, the EC50 entry in [5] is “Not Active”.

Consider `O=C(C1CCCCC1)N1CC(=O)N2CCc3ccccc3[C@@H]2C1` [PRAZIQUANTEL, (R)-], for which the Activity with Rodentolepis nana [3] and in the assay with Schistosoma mansoni [8] was 100% in each case. Besides, in [4], the pEC50 was 7.10. Further, the result in the assay with Schistosoma mansoni [7] was Active.

As for `Nc1ccc(C(=O)N2CC(=O)N3CCc4ccccc4C3C2)cc1` (centres undefined), the pEC50 in [1] is 6.02; in assay [4], 6.10. Besides, the Ratio EC50 in assay [9] and in assay [10] was 8 in each case. For the same molecule, in the assay with Schistosoma mansoni [2], the outcome was Active. Besides, the Activity in the assay with Rodentolepis nana [3] and with Schistosoma mansoni [6] (time 5 day) was 100% each time.

Consider `N[C@H]1CC[C@@H](C(=O)N2CC(=O)N3CCc4ccccc4C3C2)CC1` (some centres undefined), for which the pEC50 in assay [1] and in assay [4] was less than 4.00 in each case. Moreover, the result with Schistosoma mansoni [2] and in the assay with Schistosoma mansoni [6] (time 5.0 day) was inactive. Also, the Activity in the assay on Rodentolepis nana [11] was less than 90%. In [5], the EC50 entry is given as “Not Active”.

`O=C(C1CC1)N1CC(=O)N2CCc3ccccc3C2C1` (centres undefined): the pEC50 in assay [1] is 4.28; in assay [4], 4.19. The result in the assay on Schistosoma mansoni [2] was inactive. Also, the Activity in the assay on Rodentolepis nana [11] is recorded as 100%; in the assay with Schistosoma mansoni [6] (time 5 day) it was less than 90%. Further, in [5], the EC50 entry is “Not Active”.

Regarding `O=C(c1cccnc1)N1CC(=O)N2CCc3ccccc3[C@@H]2C1`, the pEC50 in assay [1] was 5.85; in assay [4], 6.01; in assay [5] (Schistosoma mansoni, HEK293, read-out: EC50) it was less than 4.00. The result in the assay on Schistosoma mansoni [2] was inactive. The Activity with Rodentolepis nana [3] and in the assay on Schistosoma mansoni [6] (time 5 day) was 100% each time. Moreover, the result in assay [12] and in assay [13] was Active.

For the molecule `O=C(C1CCCCC1)N1CC(=O)N2CCc3ccccc3[C@H]2C1`, in the assay with Schistosoma mansoni [2], the result was Active. The Activity in the assay on Rodentolepis nana [11] was 100%; in the assay with Schistosoma mansoni [6] (time 5 day), greater than 90%. In addition, the pEC50 in assay [4] is 5.91.

For `O=C(C1CCCCC1)N1CC(=O)N2CCc3ccccc3C2C1` (racemic) [PRAZIQUANTEL], the result (in [14]; in [12]; in the assay with Schistosoma mansoni [7]; in assay [15]) was Active. Besides, the Activity with Rodentolepis nana [3] and in the assay with Schistosoma mansoni [8] was 100% in each case. The pEC50 in [4] was 6.92.

In the case of `O=C(c1ccc([N+](=O)[O-])cc1)N1CC(=O)N2CCc3ccccc3C2C1` (centres undefined), the EC50 result in assay [1], in assay [4] and in assay [5] was “Not Active” each time. For the same molecule, the outcome in the assay on Schistosoma mansoni [2] was inactive. In addition, the figures for the Activity in the assay with Rodentolepis nana [11] and in the assay with Schistosoma mansoni [6] (time 5 day) were 100% and less than 90%, respectively.

Consider `O=C(c1cccnc1)N1CC(=O)N2CCc3ccccc3[C@H]2C1`, for which the negative logarithm of the EC50 (pEC50) was 4.66 in [1] and 4.80 in [4]. The outcome in the assay with Schistosoma mansoni [2] and with Schistosoma mansoni [6] (time 5.0 day) was inactive. Besides, the Activity with Rodentolepis nana [11] came to 100%. Besides, the result in assay [12] and in assay [16] was Active. In [5], the EC50 entry was “Not Active”.

For the molecule `CNc1ccc(C(=O)N2CC(=O)N3CCc4ccccc4C3C2)cc1` (centres undefined), the pEC50 in assay [1] and in assay [4] was less than 4.00 in each case. Moreover, the outcome with Schistosoma mansoni [2] was inactive. Moreover, the Activity with Rodentolepis nana [3] and in the assay with Schistosoma mansoni [6] (time 5 day) was 100% each time. Further, the EC50 entry in assay [5] is “Not Active”.

With `CN(C)c1ccc(C(=O)N2CC(=O)N3CCc4ccccc4C3C2)cc1` (centres undefined), the EC50 result in assay [1], in assay [4] and in [5] was “Not Active” each time. In the assay with Schistosoma mansoni [2], the outcome was inactive. In addition, the Activity with Rodentolepis nana [3] and in the assay on Schistosoma mansoni [6] (time 5 day) was 100% throughout.
